To fix the notation:
B1: tRNA (parent)
chain: GUUCCGUUGGCGUAAUGGUAACGCGUCUCCCUCCUAAGGAGAAGACUGCGGGUUCGAGUCCCGUACGGAACG

Variants at the floor of the assay were thinned out. Where only a bound is given, the exact number is not on record here.

This data set covers variants of B1. Put plainly: yeast fitness relative to wild type (ratio to wild type); higher = fitter; tRNA-Arg(CCU), competitive growth, 37 C, YPD. A digest of the protocol: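 For this measurement, the tRNA-Arg(CCU) gene was varied by chemical synthesis at a 3% per-site mutation rate across 69 sites, and each variant was placed at the native genomic locus in Saccharomyces cerevisiae. The pooled strains went through a 24-hour competition in YPD at 37°C in six parallel replicates, with amplicons from start and end populations read by 100-nucleotide paired-end sequencing. Darwinian fitness relative to wild type followed from the change in each genotype's frequency. Genotypes needed ≥ 100 starting reads, and estimates < 0.5 were set to 0.5.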
Take GUUCCGUUGGCGUAAUGGUAACGCGUCUCCCUCCUAAGGAGAAGACUGAGGGUACGAGUCCCGUACGGAACG [C49A U54A]: the yeast fitness is 0.538. Then GUUCCGUUGGCGUAAUGGUAACGCGUCUCCCUCCUAAGGAGAAGACUGAGGGUGCGAGUCCCGUACGGAACG [C49A U54G], with 0.584. Then GUUCCGUUGGCGUAAUGGUAACGCGUCUCCCUCCUAAGGAGAAGACUGGGGGUUCGUGUCGCGUACGGAACG [C49G A57U C61G], with 0.516; and GUUCCGUUGGCGUAAUGGUAACGCGUCUCCCUCCUAAGGAGAAGACUGAGGGUUCGAGUCCCGUACAGAACG [C49A G67A], with 0.579; and GUUCCGUUGGCGUAAUGGUAACGCGUCUCCCUCCUAAGGAGAAGACUGGGGGUUCGCGUCCCGUACGGAACG [C49G A57C], with 0.656. Then GUUCCGUUGGCGUAAUGGUAACGCGUCUCCCUCCUAAGGAGAAGACUGGGGGUUCGGGUCCCGUACGGAACG [C49G A57G], with 0.719; and GUUCCGUUGGCGUAAUGGUAACGCGUCUCCCUCCUAAGGAGAAGACUGGGGGUUCGUGUCCCGUACGGAACG [C49G A57U], with 0.792; and GUUCCGUUGGCGUAAUGGUAACGCGUCUCCCUCCUAAGGAGAAGACUGAGGGAUCGAGCCACGUACGGAACG [C49A U53A U59C C61A], with at most 0.5. For the variant GUUCCGUUGGCGUAAUGGUAACGCGUCUCCCUCCUAAGGAGAAGACUGGGGGUUCGAGUUCCGUCCGGAACG [C49G C60U A65C], the yeast fitness is at most 0.5. Then GUUCCGUUGGCGUAAUGGUAACGCGUCUCCCUCCUAAGGAGAAGACUGGGGGUUCGAGUCCCGUAGGGAACG [C49G C66G], with 0.647.

Turning to GUUCCGUUGGCGUAAUGGUAACGCGUCUCCCUCCUAAGGAGAAGACUGGGGGUUCGAGUCCCGUAUGGAACG [C49G C66U], the yeast fitness was determined as 0.781. Then GUUCCGUUGGCGUAAUGGUAACGCGUCUCCCUCCUAAGGAGAAGACUGGAGGUUCGCGUCCCGUACGGAACG [C49G G50A A57C], with at most 0.5.

Regarding GUUCCGUUGGCGUAAUGGUAACGCGUCUCCCUCCUAAGGAGAAGACUGAGGGUUCGAGUACCGUACGGACCG [C49A C60A A70C], the yeast fitness was at most 0.5.

On to GUUCCGUUGGCGUAAUGGUAACGCGUCUCCCUCCUAAGGAGAAGACUCCGGGUUCGAGUCCCGCACGGAACG [G48C U64C], for which the yeast fitness is 1.08. Then GUUCCGUUGGCGUAAUGGUAACGCGUCUCCCUCCUAAGGAGAAGACUCCGGGUUCGAGUCCCGAACGGAACG [G48C U64A], with 0.946; and GUUCCGUUGGCGUAAUGGUAACGCGUCUCCCUCCUAAGGAGAAGACUCCGGGUUCGAGACCCGUAUGGAACG [G48C U59A C66U], with 0.679. Then GUUCCGUUGGCGUAAUGGUAACGCGUCUCCCUCCUAAGGAGAAGACUGAAGGUUCGAGUCCUGUACGGAACG [C49A G50A C62U], with 0.637. Then GUUCCGUUGGCGUAAUGGUAACGCGUCUCCCUCCUAAGGAGAAGACUUCGGGUUCGAGUCCCGUACGGAACG [G48U], with 1.03; and GUUCCGUUGGCGUAAUGGUAACGCGUCUCCCUCCUAAGGAGAAGACUCCGGGUACGAGUCCCGUACGGAACG [G48C U54A], with 0.679.

For the variant GUUCCGUUGGCGUAAUGGUAACGCGUCUCCCUCCUAAGGAGAAGACUCCGGGUCCGAGUCCCGUACGGAACG [G48C U54C], the yeast fitness amounted to 0.973. Then GUUCCGUUGGCGUAAUGGUAACGCGUCUCCCUCCUAAGGAGAAGACUCCGGGUUCCAGUCCCGUACGGAACG [G48C G56C], with 0.7; and GUUCCGUUGGCGUAAUGGUAACGCGUCUCCCUCCUAAGGAGAAGACUGGGGGUUCGAGUCCCGUAGCGAACG [C49G C66G G67C], with 0.569. Then GUUCCGUUGGCGUAAUGGUAACGCGUCUCCCUCCUAAGGAGAAGACUCCGCGAUCGAGUCCCGUAAGGAACG [G48C G51C U53A C66A], with at most 0.5. Then GUUCCGUUGGCGUAAUGGUAACGCGUCUCCCUCCUAAGGAGAAGACUGAGGGUUCGAGUCUCGUGCGGAACG [C49A C61U A65G], with 0.568; and GUUCCGUUGGCGUAAUGGUAACGCGUCUCCCUCCUAAGGAGAAGACUGAUGGUUCGAGUCCUGUACGGAACG [C49A G50U C62U], with at most 0.5; and GUUCCGUUGGCGUAAUGGUAACGCGUCUCCCUCCUAAGGAGAAGACUGGGGGUUCGAGUCUCGUACGGAACG [C49G C61U], with 0.719. As for GUUCCGUUGGCGUAAUGGUAACGCGUCUCCCUCCUAAGGAGAAGACUGGGGGUUCGAGUCACGUACGGAACG [C49G C61A], the yeast fitness turned out to be 0.808.

Consider GUUCCGUUGGCGUAAUGGUAACGCGUCUCCCUCCUAAGGAGAAGACUGGGGAUUCGAGUCCCGUACGGUACG [C49G G52A A69U], for which the yeast fitness came to 0.542.

On to GUUCCGUUGGCGUAAUGGUAACGCGUCUCCCUCCUAAGGAGAAGACUCCGGGUUCGAGACCCGUACGGAACG [G48C U59A], for which the yeast fitness was 0.785. Then GUUCCGUUGGCGUAAUGGUAACGCGUCUCCCUCCUAAGGAGAAGACUGAGGGUUCGAGUCCCGUACGGAACG [C49A], with 0.759. Then GUUCCGUUGGCGUAAUGGUAACGCGUCUCCCUCCUAAGGAGAAGACUGGGGGUUCGAGUCCCGUACGGAACG [C49G], with 0.99. Then GUUCCGUUGGCGUAAUGGUAACGCGUCUCCCUCCUAAGGAGAAGACUGAGGGUUCGAGUCCCGUACGGAUCG [C49A A70U], with 0.714. Regarding GUUCCGUUGGCGUAAUGGUAACGCGUCUCCCUCCUAAGGAGAAGACUGAGGGUUCCAGUCCCGUACAGAACG [C49A G56C G67A], the yeast fitness was at most 0.5. Then GUUCCGUUGGCGUAAUGGUAACGCGUCUCCCUCCUAAGGAGAAGACUGAGGGUUCGUGUCCCGUACGGACCG [C49A A57U A70C], with 0.518; and GUUCCGUUGGCGUAAUGGUAACGCGUCUCCCUCCUAAGGAGAAGACUCCGGGAUCGAGUCUCGUACGGAACG [G48C U53A C61U], with 0.517; and GUUCCGUUGGCGUAAUGGUAACGCGUCUCCCUCCUAAGGAGAAGACUGAGCGUUCGAGUCCCGUACGGAACG [C49A G51C], with 0.589.

Take GUUCCGUUGGCGUAAUGGUAACGCGUCUCCCUCCUAAGGAGAAGACUGAGGGUUCGAGUCCUGUGCGGAACG [C49A C62U A65G]: the yeast fitness was at most 0.5. Then GUUCCGUUGGCGUAAUGGUAACGCGUCUCCCUCCUAAGGAGAAGACUGGGGGUUCGAGUUCCGUACGGGACG [C49G C60U A69G], with at most 0.5.
